Converted amounts (≈) assume the structure as drawn.
Key:
Type in all cases: functional
[1] = test system: Candida albicans; experiment: Antimicrobial activity against Candida albicans SC5314 after 24 hrs by serial dilution method; conditions: SC5314, 24 h
Summary of the method: (§1)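 Broth serial dilution MIC in 96-well plates following NCCLS/CLSI methods. Compounds were dissolved in DMSO and serially diluted in growth medium, with incubation at 35 °C. […] C. parapsilosis 22019 served as the quality-control strain in each assay.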

[2] = test system: Candida albicans; experiment: Antimicrobial activity against Candida albicans Y0109 after 24 hrs by serial dilution method; conditions: Y0109, 24 h; summary of the method: as §1
[3] = test system: Candida parapsilosis; experiment: Antimicrobial activity against Candida parapsilosis 22019 after 24 hrs by serial dilution method; conditions: Lodderomyces parapsilosis, 22019, 24 h; summary of the method: as §1
[4] = test system: Cryptococcus neoformans; experiment: Antimicrobial activity against Cryptococcus neoformans 32609 after 72 hrs by serial dilution method; conditions: Cryptococcus neoformans, 32609, 72 h; summary of the method: as §1
[5] = test system: Nakaseomyces glabratus; experiment: Antimicrobial activity against Candida glabrata 537 after 24 hrs by serial dilution method; conditions: Nakaseomyces glabratus, 537, 24 h; summary of the method: as §1
[6] = test system: Aspergillus fumigatus; experiment: Antimicrobial activity against Aspergillus fumigatus 7544 after 48 hrs by serial dilution method; conditions: Aspergillus fumigatus, 7544, 48 h; summary of the method: as §1

Row | MIC [1] | MIC [2] | MIC [3] | MIC [4] | MIC [5] | MIC [6] | Compound
1 | 0.5 µg/mL (≈ 1.12 µM) | 1 µg/mL (≈ 2.24 µM) | 1 µg/mL (≈ 2.24 µM) | 16 µg/mL (≈ 35.8 µM) | 8 µg/mL (≈ 17.9 µM) | > 16 µg/mL | C[C@@H](N1CCn2nnc(C(=O)N(C)C)c2C1)[C@](O)(Cn1cncn1)c1ccc(F)cc1F
2 | 1 µg/mL (≈ 2.21 µM) | 2 µg/mL (≈ 4.43 µM) | 4 µg/mL (≈ 8.86 µM) | 8 µg/mL (≈ 17.7 µM) | 8 µg/mL (≈ 17.7 µM) | > 16 µg/mL | C[C@@H](N1CCn2nnc(-c3ccccc3)c2C1)[C@](O)(Cn1cncn1)c1ccc(F)cc1F
3 | 2 µg/mL (≈ 4.19 µM) | 4 µg/mL (≈ 8.38 µM) | 4 µg/mL (≈ 8.38 µM) | 16 µg/mL (≈ 33.5 µM) | 4 µg/mL (≈ 8.38 µM) | > 16 µg/mL | C[C@@H](N1CCn2nnc(-c3ccc(C#N)nc3)c2C1)[C@](O)(Cn1cncn1)c1ccc(F)cc1F
4 | 0.5 µg/mL (≈ 1.12 µM) | 0.5 µg/mL (≈ 1.12 µM) | 0.5 µg/mL (≈ 1.12 µM) | 2 µg/mL (≈ 4.48 µM) | 1 µg/mL (≈ 2.24 µM) | > 64 µg/mL | CCOC(=O)c1cn2c(n1)CN([C@H](C)[C@](O)(Cn1cncn1)c1ccc(F)cc1F)CC2
5 | 0.125 µg/mL (≈ 0.257 µM) | 0.125 µg/mL (≈ 0.257 µM) | 0.125 µg/mL (≈ 0.257 µM) | 0.125 µg/mL (≈ 0.257 µM) | 0.125 µg/mL (≈ 0.257 µM) | 32 µg/mL (≈ 65.8 µM) | C[C@@H](N1CCn2cc(-c3ccc(F)cc3F)nc2C1)[C@](O)(Cn1cncn1)c1ccc(F)cc1F
6 | 0.125 µg/mL (≈ 0.241 µM) | 0.5 µg/mL (≈ 0.964 µM) | 0.125 µg/mL (≈ 0.241 µM) | 0.25 µg/mL (≈ 0.482 µM) | 0.25 µg/mL (≈ 0.482 µM) | 64 µg/mL (≈ 123 µM) | C[C@@H](N1CCn2cc(-c3cccc(C(F)(F)F)c3)nc2C1)[C@](O)(Cn1cncn1)c1ccc(F)cc1F
7 | 0.25 µg/mL (≈ 0.471 µM) | 0.125 µg/mL (≈ 0.236 µM) | 0.5 µg/mL (≈ 0.943 µM) | 0.25 µg/mL (≈ 0.471 µM) | 0.5 µg/mL (≈ 0.943 µM) | 16 µg/mL (≈ 30.2 µM) | C[C@@H](N1CCn2nc(-c3ccc(Br)cc3)nc2C1)[C@](O)(Cn1cncn1)c1ccc(F)cc1F
8 | 0.25 µg/mL (≈ 0.514 µM) | 0.125 µg/mL (≈ 0.257 µM) | 0.5 µg/mL (≈ 1.03 µM) | 0.125 µg/mL (≈ 0.257 µM) | 0.5 µg/mL (≈ 1.03 µM) | 16 µg/mL (≈ 32.9 µM) | C[C@@H](N1CCn2nc(-c3ccc(Cl)cc3)nc2C1)[C@](O)(Cn1cncn1)c1ccc(F)cc1F
9 | 0.25 µg/mL (≈ 0.471 µM) | 0.125 µg/mL (≈ 0.236 µM) | 0.5 µg/mL (≈ 0.943 µM) | 1 µg/mL (≈ 1.89 µM) | 1 µg/mL (≈ 1.89 µM) | 16 µg/mL (≈ 30.2 µM) | C[C@@H](N1CCn2nc(-c3cccc(Br)c3)nc2C1)[C@](O)(Cn1cncn1)c1ccc(F)cc1F
10 | 0.5 µg/mL (≈ 0.963 µM) | 2 µg/mL (≈ 3.85 µM) | 0.5 µg/mL (≈ 0.963 µM) | 2 µg/mL (≈ 3.85 µM) | 0.25 µg/mL (≈ 0.481 µM) | 16 µg/mL (≈ 30.8 µM) | C[C@@H](N1CCn2nc(-c3cccc(C(F)(F)F)c3)nc2C1)[C@](O)(Cn1cncn1)c1ccc(F)cc1F

The remaining lines, values behind:

Row | Compound | MIC [1] | MIC [2] | MIC [3] | MIC [4] | MIC [5] | MIC [6]
11 | C[C@@H](N1CCn2nncc2C1)[C@](O)(Cn1cncn1)c1ccc(F)cc1F | 0.0625 µg/mL (≈ 0.166 µM) | 0.125 µg/mL (≈ 0.333 µM) | 0.25 µg/mL (≈ 0.666 µM) | 0.25 µg/mL (≈ 0.666 µM) | 0.5 µg/mL (≈ 1.33 µM) | 16 µg/mL (≈ 42.6 µM)
12 | C[C@@H](N1CCn2nnc(Cl)c2C1)[C@](O)(Cn1cncn1)c1ccc(F)cc1F | ≤ 0.0312 µg/mL | 0.0625 µg/mL (≈ 0.153 µM) | 0.125 µg/mL (≈ 0.305 µM) | ≤ 0.0625 µg/mL | 0.25 µg/mL (≈ 0.61 µM) | 8 µg/mL (≈ 19.5 µM)
13 | Cc1nnn2c1CN([C@H](C)[C@](O)(Cn1cncn1)c1ccc(F)cc1F)CC2 | 0.25 µg/mL (≈ 0.642 µM) | 0.5 µg/mL (≈ 1.28 µM) | 0.5 µg/mL (≈ 1.28 µM) | 4 µg/mL (≈ 10.3 µM) | 0.5 µg/mL (≈ 1.28 µM) | 16 µg/mL (≈ 41.1 µM)
14 | C[C@@H](N1CCn2nnc(-c3cccnc3)c2C1)[C@](O)(Cn1cncn1)c1ccc(F)cc1F | 2 µg/mL (≈ 4.42 µM) | 4 µg/mL (≈ 8.84 µM) | 8 µg/mL (≈ 17.7 µM) | 4 µg/mL (≈ 8.84 µM) | 8 µg/mL (≈ 17.7 µM) | 8 µg/mL (≈ 17.7 µM)
15 | C[C@@H](N1CCn2nnc(-c3ccncc3)c2C1)[C@](O)(Cn1cncn1)c1ccc(F)cc1F | 1 µg/mL (≈ 2.21 µM) | 4 µg/mL (≈ 8.84 µM) | 4 µg/mL (≈ 8.84 µM) | 16 µg/mL (≈ 35.4 µM) | 8 µg/mL (≈ 17.7 µM) | > 16 µg/mL
16 | C[C@@H](N1CCn2nnc(-c3cncnc3)c2C1)[C@](O)(Cn1cncn1)c1ccc(F)cc1F | 1 µg/mL (≈ 2.21 µM) | 2 µg/mL (≈ 4.41 µM) | 8 µg/mL (≈ 17.6 µM) | 8 µg/mL (≈ 17.6 µM) | 8 µg/mL (≈ 17.6 µM) | > 16 µg/mL
17 | C[C@@H](N1CCn2cc(C(F)(F)F)nc2C1)[C@](O)(Cn1cncn1)c1ccc(F)cc1F | 0.25 µg/mL (≈ 0.565 µM) | 0.25 µg/mL (≈ 0.565 µM) | 0.25 µg/mL (≈ 0.565 µM) | 1 µg/mL (≈ 2.26 µM) | 0.25 µg/mL (≈ 0.565 µM) | > 64 µg/mL
18 | C[C@@H](N1CCn2cc(C(C)(C)C)nc2C1)[C@](O)(Cn1cncn1)c1ccc(F)cc1F | 0.25 µg/mL (≈ 0.581 µM) | 0.125 µg/mL (≈ 0.29 µM) | 0.25 µg/mL (≈ 0.581 µM) | 0.25 µg/mL (≈ 0.581 µM) | 0.25 µg/mL (≈ 0.581 µM) | > 64 µg/mL
19 | COc1ccc(-c2cn3c(n2)CN([C@H](C)[C@](O)(Cn2cncn2)c2ccc(F)cc2F)CC3)cc1 | 0.0625 µg/mL (≈ 0.13 µM) | 0.0625 µg/mL (≈ 0.13 µM) | 0.125 µg/mL (≈ 0.26 µM) | 0.125 µg/mL (≈ 0.26 µM) | 0.125 µg/mL (≈ 0.26 µM) | 32 µg/mL (≈ 66.6 µM)
20 | C[C@@H](N1CCn2cc(-c3ccc(F)cc3)nc2C1)[C@](O)(Cn1cncn1)c1ccc(F)cc1F | 0.125 µg/mL (≈ 0.267 µM) | 0.125 µg/mL (≈ 0.267 µM) | 0.125 µg/mL (≈ 0.267 µM) | 0.125 µg/mL (≈ 0.267 µM) | 0.125 µg/mL (≈ 0.267 µM) | 32 µg/mL (≈ 68.3 µM)
21 | C[C@@H](N1CCn2cc(-c3ccc(C(F)(F)F)cc3)nc2C1)[C@](O)(Cn1cncn1)c1ccc(F)cc1F | 0.125 µg/mL (≈ 0.241 µM) | 0.25 µg/mL (≈ 0.482 µM) | 0.25 µg/mL (≈ 0.482 µM) | 0.125 µg/mL (≈ 0.241 µM) | 0.25 µg/mL (≈ 0.482 µM) | 32 µg/mL (≈ 61.7 µM)
22 | Cc1ccc(-c2cn3c(n2)CN([C@H](C)[C@](O)(Cn2cncn2)c2ccc(F)cc2F)CC3)cc1 | 0.0625 µg/mL (≈ 0.135 µM) | 0.0625 µg/mL (≈ 0.135 µM) | 0.125 µg/mL (≈ 0.269 µM) | 0.125 µg/mL (≈ 0.269 µM) | 0.125 µg/mL (≈ 0.269 µM) | 32 µg/mL (≈ 68.9 µM)
23 | COc1cccc(-c2cn3c(n2)CN([C@H](C)[C@](O)(Cn2cncn2)c2ccc(F)cc2F)CC3)c1 | 0.0625 µg/mL (≈ 0.13 µM) | 0.0625 µg/mL (≈ 0.13 µM) | 0.125 µg/mL (≈ 0.26 µM) | 0.0625 µg/mL (≈ 0.13 µM) | 0.125 µg/mL (≈ 0.26 µM) | 32 µg/mL (≈ 66.6 µM)
24 | C[C@@H](N1CCn2cc(-c3cccc(F)c3)nc2C1)[C@](O)(Cn1cncn1)c1ccc(F)cc1F | 0.125 µg/mL (≈ 0.267 µM) | 0.25 µg/mL (≈ 0.534 µM) | 0.125 µg/mL (≈ 0.267 µM) | 0.25 µg/mL (≈ 0.534 µM) | 0.25 µg/mL (≈ 0.534 µM) | 64 µg/mL (≈ 137 µM)
25 | C[C@@H](N1CCn2ncnc2C1)[C@](O)(Cn1cncn1)c1ccc(F)cc1F | 0.25 µg/mL (≈ 0.666 µM) | 0.25 µg/mL (≈ 0.666 µM) | 0.25 µg/mL (≈ 0.666 µM) | 0.5 µg/mL (≈ 1.33 µM) | 0.5 µg/mL (≈ 1.33 µM) | 16 µg/mL (≈ 42.6 µM)
26 | C[C@@H](N1CCn2nc(C(F)(F)F)nc2C1)[C@](O)(Cn1cncn1)c1ccc(F)cc1F | 0.25 µg/mL (≈ 0.564 µM) | 0.5 µg/mL (≈ 1.13 µM) | 0.5 µg/mL (≈ 1.13 µM) | 0.5 µg/mL (≈ 1.13 µM) | 1 µg/mL (≈ 2.26 µM) | 32 µg/mL (≈ 72.2 µM)
27 | C[C@@H](N1CCn2nc(-c3ccc(C#N)cc3)nc2C1)[C@](O)(Cn1cncn1)c1ccc(F)cc1F | 0.125 µg/mL (≈ 0.262 µM) | 0.125 µg/mL (≈ 0.262 µM) | 0.5 µg/mL (≈ 1.05 µM) | 0.125 µg/mL (≈ 0.262 µM) | 0.125 µg/mL (≈ 0.262 µM) | 64 µg/mL (≈ 134 µM)
28 | Cc1cccc(-c2nc3n(n2)CCN([C@H](C)[C@](O)(Cn2cncn2)c2ccc(F)cc2F)C3)c1 | 0.0625 µg/mL (≈ 0.134 µM) | 0.125 µg/mL (≈ 0.269 µM) | 0.25 µg/mL (≈ 0.537 µM) | 0.125 µg/mL (≈ 0.269 µM) | 0.125 µg/mL (≈ 0.269 µM) | 32 µg/mL (≈ 68.7 µM)
29 | C[C@@H](N1CCn2nc(-c3ccc(F)cc3)nc2C1)[C@](O)(Cn1cncn1)c1ccc(F)cc1F | 0.25 µg/mL (≈ 0.533 µM) | 0.125 µg/mL (≈ 0.266 µM) | 0.125 µg/mL (≈ 0.266 µM) | 0.125 µg/mL (≈ 0.266 µM) | 0.125 µg/mL (≈ 0.266 µM) | 32 µg/mL (≈ 68.2 µM)
30 | C[C@@H](N1CCn2nc(-c3cccc(Cl)c3)nc2C1)[C@](O)(Cn1cncn1)c1ccc(F)cc1F | 0.25 µg/mL (≈ 0.514 µM) | 0.125 µg/mL (≈ 0.257 µM) | 1 µg/mL (≈ 2.06 µM) | 2 µg/mL (≈ 4.12 µM) | 1 µg/mL (≈ 2.06 µM) | 64 µg/mL (≈ 132 µM)

From ChEMBL document CHEMBL3259614, “Design, synthesis, and structure-activity relationship studies of novel fused heterocycles-linked triazoles with good activity and water solubility” (J Med Chem, 2014)
